From ChEMBL document CHEMBL1938236, “Design and synthesis of small molecular dual inhibitor of falcipain-2 and dihydrofolate reductase as antimalarial agent” (Bioorg Med Chem Lett, 2012)
Calls of active or inactive are those of the source. No cut-off for these calls is given here.

Tests used:
[1] = system: Plasmodium falciparum; test: Inhibition of Plasmodium falciparum falcipain-2 using Z-Leu-Arg-AMC as substrate at 10 uM after 30 mins by spectrophotometric assay
[2] = system: Plasmodium berghei; test: Antimalarial activity against Plasmodium berghei ANKA infected in Kunming mouse assessed as reduction of parasitemia at 18 mg/kg, ip for 4 days measured on day 5; format: functional; design: scale not given: the % may be the effect or the level left; settings: route intragastric, in the assay text read “ig for 4 days” for “ip for 4 days”
How it was run: (§1)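 Kunming mice (groups of 10, 20 2 g) infected ip with 0.2 mL of RBC (5 × 10⁶) from P. berghei ANKA-infected mice. The compound was given intragastrically starting 5 h post-infection, for 4 consecutive days, at 3, 9 or 18 mg kg⁻¹ d⁻¹ (4-day suppressive test). Parasitemia was counted as infected RBC per 1000 RBC on day 5, and reduction was calculated as 100 − 100 × (treated/control mean % parasitemia). Survivors were counted on day 10.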

[3] = system: Plasmodium berghei; test: Antimalarial activity against Plasmodium berghei ANKA infected in Kunming mouse assessed as reduction of parasitemia at 3 mg/kg, ig for 4 days measured on day 5; design: scale not given: the % may be the effect or the level left; settings: route intragastric
[4] = Inhibition of Plasmodium falciparum falcipain-2 using Z-Leu-Arg-AMC as substrate after 30 mins by spectrophotometric assay
How it was run: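 FP-2 (30 nM) was preincubated 30 min at room temperature with graded compound concentrations in 100 mM sodium acetate pH 5.5 with 10 mM DTT, DMSO ≤1%. Z-Leu-Arg-AMC in the same buffer was then added, and fluorescence (ex 355/em 460) was monitored for 30 min at room temperature. IC50 came from percent inhibition versus concentration plots, three independent experiments.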

[5] = system: Plasmodium berghei; test: Antimalarial activity against Plasmodium berghei ANKA infected in Kunming mouse assessed as reduction of parasitemia at 9 mg/kg, ip for 4 days measured on day 5; format: functional; design: scale not given: the % may be the effect or the level left; settings: route intragastric, in the assay text read “ig for 4 days” for “ip for 4 days”; how it was run: as §1
[6] = system: Plasmodium berghei; test: Antimalarial activity against Plasmodium berghei ANKA infected in Kunming mouse assessed as mouse survival at 18 mg/kg, ip for 4 days measured on day 10; format: functional, organism-based; design: dose 18 mg/kg; settings: in the assay text read “ig for 4 days” for “ip for 4 days”; how it was run: as §1
[7] = system: Plasmodium falciparum; test: Ratio of N-(2,3-dihydrobenzo[b][1,4]dioxin-6-yl)-3-(4-(N-phenethylsulfamoyl)phenyl)propanamide IC50 to compound IC50 for Plasmodium falciparum falcipain-2
[8] = system: Plasmodium berghei; test: Antimalarial activity against Plasmodium berghei ANKA infected in ig dosed Kunming mouse assessed as reduction of parasitemia administered for 4 days measured on day 5
[9] = system: Plasmodium falciparum; test: Ratio of N-(2,3-dihydrobenzo[b][1,4]dioxin-6-yl)-3-(4-(N-phenethylsulfamoyl)phenyl)propanamide IC50 to compound IC50 for Plasmodium falciparum DHFR
[10] = system: Plasmodium berghei; test: Antimalarial activity against Plasmodium berghei ANKA infected in Kunming mouse assessed as mouse survival at 3 mg/kg, ip for 4 days measured on day 10; format: functional, organism-based; design: dose 3 mg/kg; settings: in the assay text read “ig for 4 days” for “ip for 4 days”; how it was run: as §1
[11] = Inhibition of Plasmodium falciparum DHFR assessed as oxidation of NADPH to NADP+ after 15 mins spectrophotometric assay
How it was run: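 Purified P. falciparum DHFR was preincubated 15 min on ice with graded compound concentrations in buffer containing NADPH, 50 mM TES pH 7.0, 1 mM EDTA, 75 mM 2-mercaptoethanol and 1 mg/mL BSA. DHF was then added to start the reaction, and NADPH oxidation was followed by absorbance at 340 nm. IC50 came from percent inhibition versus concentration plots, three independent experiments.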

[12] = system: Plasmodium berghei; test: Antimalarial activity against Plasmodium berghei ANKA infected in Kunming mouse assessed as mouse survival at 9 mg/kg, ip for 4 days measured on day 10; format: functional, organism-based; design: dose 9 mg/kg; settings: in the assay text read “ig for 4 days” for “ip for 4 days”; how it was run: as §1
[13] = system: Plasmodium falciparum; test: Inhibition of Plasmodium falciparum DHFR assessed as oxidation of NADPH to NADP+ at 10 uM after 15 mins spectrophotometric assay
[14] = system: Plasmodium berghei; test: Antimalarial activity against Plasmodium berghei ANKA infected in Kunming mouse assessed as reduction of parasitemia at 10 mg/kg, ip for 4 days measured on day 5; format: functional; design: scale not given: the % may be the effect or the level left; settings: route intraperitoneal
[15] = system: Plasmodium berghei; test: Antimalarial activity against Plasmodium berghei ANKA infected in Kunming mouse assessed as mouse survival at 10 mg/kg, ig for 4 days measured on day 10

inhibition [1]	IC50 [4]	IC50 [11]	inhibition [13]	Compound	other results
72.9%	7 µM	6.3 µM	67.5%	CCc1nnc(NC(=O)CCc2ccc(S(=O)(=O)Nc3ccc(F)cc3)cc2)s1	Activity [2]: 75.6%; Activity [3]: 44.6%; Activity [5]: 53.6%; Activity [6]: Active; Ratio IC50 [7]: 8; Activity [8]: Dose dependent effect; Ratio IC50 [9]: 6; Activity [10]: Active; Activity [12]: Active
13.6%		12.6 µM	46.1%	COc1ccc(NC(=O)CCc2ccc(S(=O)(=O)NCCc3ccccc3)cc2)cc1O	
< 5%			11.8%	O=C(Nc1ccc2c(c1)OCCO2)c1ccc(S(=O)(=O)NCCc2ccccc2)cc1	
23%	54.2 µM	35.5 µM	26.5%	O=C(CCc1ccc(S(=O)(=O)NCCc2ccccc2)cc1)Nc1ccc2c(c1)OCCO2	
< 5%		5 µM	68%	O=C(Cc1ccc(S(=O)(=O)NCCc2ccccc2)cc1)Nc1ccc2c(c1)OCCO2	
15%		9.4 µM	51.2%	COc1ccc(NC(=O)CCc2ccc(S(=O)(=O)NCCc3ccccc3)cc2)cc1OC	

Further lines, the compound ahead of its results:

Compound	inhibition [1]	IC50 [4]	IC50 [11]	inhibition [13]	other results
CCN(CC)CCCC(C)Nc1ccnc2cc(Cl)ccc12.O=P(O)(O)O.O=P(O)(O)O (centres undefined) [CHLOROQUINE PHOSPHATE]					Activity [14]: 100%; Activity [15]: Active
CCc1nnc(NC(=O)CCc2ccc(S(=O)(=O)NCCc3ccccc3)cc2)s1	46.5%	8.1 µM	19.8 µM	31.6%	
O=C(CCc1ccc(S(=O)(=O)NCCc2ccccc2)cc1)NCc1ccccn1	10.7%			17.9%	
O=C(CCc1ccc(S(=O)(=O)NCCc2ccccc2)cc1)Nc1nc2ccccc2s1	41.5%	8.9 µM	15.1 µM	37.9%	
COc1ccc(NS(=O)(=O)c2ccc(CCC(=O)Nc3ccc4c(c3)OCCO4)cc2)cc1OC	6.3%			23.2%	
O=C(CCc1ccc(S(=O)(=O)NCCc2ccccc2)cc1)Nc1nc(-c2ccccc2)cs1	94.5%	2.7 µM	14.6 µM	34.8%	
CC(C)C[C@H](NC(=O)[C@H]1O[C@@H]1C(=O)O)C(=O)NCCCCN=C(N)N [E-64]	97.4%	0.017 µM			
O=C(CCc1ccc(S(=O)(=O)Nc2ccc(F)c(Cl)c2)cc1)Nc1ccc2c(c1)OCCO2	32.7%	13.2 µM	16.8 µM	46.5%	
CCc1nnc(NC(=O)CCc2ccc(S(=O)(=O)Nc3ccc(F)c(Cl)c3)cc2)s1	45.1%	9.8 µM	1.8 µM	70.6%	
COc1cccc(NS(=O)(=O)c2ccc(CCC(=O)Nc3ccc4c(c3)OCCO4)cc2)c1	17.9%			9.3%	
O=C(CCc1ccc(S(=O)(=O)NCc2ccccc2)cc1)Nc1ccc2c(c1)OCCO2	< 5%			15.6%	
CCc1nc(N)nc(N)c1-c1ccc(Cl)cc1 [PYRIMETHAMINE]			0.02 µM	98.9%	
O=C(CCc1ccc(S(=O)(=O)NCCc2ccccc2)cc1)NCc1cccs1	15.2%			10.8%	
